Measurements: ChEMBL document CHEMBL1137805, “In vitro cytotoxicity of the protoberberine-type alkaloids” (2001)

Legend:
Assay type in all cases: functional
[1] = Cytotoxicity against human breast cancer cells; conditions: Cancer cell lines
Procedure, shortened: (§1)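 Subpanel values are mean GI50 over the panel's strains of each tumour type: breast 5, colon 6, lung 6 or 7, ovarian 5, stomach 6. […] Cells were grown in RPMI 1640 with 5% FBS at 37 °C under 5% CO2.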

[2] = Cytotoxicity against human CNS cancer cells; conditions: Cancer cell lines
[3] = Cytotoxicity against human colon cancer cells; conditions: Cancer cell lines; procedure, shortened: as §1
[4] = Cytotoxicity against human lung cancer cells; conditions: Cancer cell lines; procedure, shortened: as §1
[5] = Cytotoxicity against human ovarian cancer cells; conditions: Cancer cell lines; procedure, shortened: as §1
[6] = Cytotoxicity against human stomach cancer cells; conditions: Cancer cell lines; procedure, shortened: as §1
MKN-28 = assay: Cytotoxicity against human MKN28 cells
Procedure, shortened: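 Each line was grown in RPMI 1640 with 5% FBS and penicillin ([…]) at 37 °C under 5% CO2. Cells were plated, attached overnight, and exposed to drug for 48 h. Sulforhodamine B staining was read at 525 nm, with control, test and time-zero absorbances. % growth = 100×(T−T0)/(C−T0), or […] T<T0. GI50 is the concentration giving 50% growth.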

Row | Compound | GI50 [1] | GI50 [2] | GI50 [3] | GI50 [4] | GI50 [5] | GI50 [6] | GI50 (MKN-28)
1 | CCCCc1c2[n+](cc3c(OC)c(OC)ccc13)CCc1cc3c(cc1-2)OCO3 | 6310 nM | 3710 nM | 2510 nM | 1780 nM | 5250 nM | 3900 nM | < 2690 nM
2 | CCCCCCc1c2[n+](cc3c(OC)c(OC)ccc13)CCc1cc3c(cc1-2)OCO3 | 760 nM | 1200 nM | 720 nM | 490 nM | 1170 nM | 760 nM | 830 nM
3 | COc1cc(Br)c2cc3[n+](c(-c4ccccc4)c2c1OC)CCc1cc2c(cc1-3)OCO2 | 1000 nM | 2000 nM | 1550 nM | 2190 nM | 2450 nM | 1910 nM | < 2690 nM
4 | CCCCc1c2c(OC)c(OC)cc(Br)c2cc2[n+]1CCc1cc3c(cc1-2)OCO3 | 520 nM | 1910 nM | 1110 nM | 1540 nM | 1380 nM | 1290 nM | < 2690 nM
5 | CCCCCCc1c2c(OC)c(OC)cc(Br)c2cc2[n+]1CCc1cc3c(cc1-2)OCO3 | 310 nM | 410 nM | 440 nM | 410 nM | 480 nM | 340 nM | 410 nM
6 | CCCCCCc1c2[n+](cc3c(OC)c(OC)ccc13)CCc1cc(OC)c(OC)cc1-2 [13-HEXYLPALMATINE] | 1050 nM | 2950 nM | 1820 nM | 2140 nM | 2880 nM | 3470 nM | < 2690 nM
7 | COc1cccc2c1C(=O)c1c(O)c3c(c(O)c1C2=O)C[C@@](O)(C(=O)CO)C[C@@H]3O[C@H]1C[C@H](N)[C@H](O)[C@H](C)O1 [DOXORUBICIN] | 1820 nM |  | 2550 nM | 400 nM | 4350 nM | 5820 nM | 
8 | CO[C@@]12[C@H](COC(N)=O)C3=C(C(=O)C(C)=C(N)C3=O)N1C[C@@H]1N[C@@H]12 [MITOMYCIN] | 34 nM |  | 180 nM | 23 nM | 120 nM | 100 nM | 
